Measured values: ChEMBL document CHEMBL4422636, “Investigation of the structural requirements for N-methyl-D-aspartate receptor positive and negative allosteric modulators based on 2-naphthoic acid” (Eur J Med Chem, 2019)
Activity calls are given as the source filed them. The rule behind the calls is not given here.

How the values were obtained:
[1] = target: Glutamate receptor ionotropic, NMDA 2C (Rattus norvegicus) (UniProt Q00961); experiment: Allosteric modulation of rat GluN2C expressed in Xenopus laevis oocytes assessed as L-glutamate/glycine-induced current response at 100 uM at holding potential -60 mV by two-electrode voltage clamp method relative to L-glutamate/glycine; format: cell-based
Glutamate receptor ionotropic, NMDA 2C (Rattus norvegicus), sequence (Q00961 20-1237 limits assumed): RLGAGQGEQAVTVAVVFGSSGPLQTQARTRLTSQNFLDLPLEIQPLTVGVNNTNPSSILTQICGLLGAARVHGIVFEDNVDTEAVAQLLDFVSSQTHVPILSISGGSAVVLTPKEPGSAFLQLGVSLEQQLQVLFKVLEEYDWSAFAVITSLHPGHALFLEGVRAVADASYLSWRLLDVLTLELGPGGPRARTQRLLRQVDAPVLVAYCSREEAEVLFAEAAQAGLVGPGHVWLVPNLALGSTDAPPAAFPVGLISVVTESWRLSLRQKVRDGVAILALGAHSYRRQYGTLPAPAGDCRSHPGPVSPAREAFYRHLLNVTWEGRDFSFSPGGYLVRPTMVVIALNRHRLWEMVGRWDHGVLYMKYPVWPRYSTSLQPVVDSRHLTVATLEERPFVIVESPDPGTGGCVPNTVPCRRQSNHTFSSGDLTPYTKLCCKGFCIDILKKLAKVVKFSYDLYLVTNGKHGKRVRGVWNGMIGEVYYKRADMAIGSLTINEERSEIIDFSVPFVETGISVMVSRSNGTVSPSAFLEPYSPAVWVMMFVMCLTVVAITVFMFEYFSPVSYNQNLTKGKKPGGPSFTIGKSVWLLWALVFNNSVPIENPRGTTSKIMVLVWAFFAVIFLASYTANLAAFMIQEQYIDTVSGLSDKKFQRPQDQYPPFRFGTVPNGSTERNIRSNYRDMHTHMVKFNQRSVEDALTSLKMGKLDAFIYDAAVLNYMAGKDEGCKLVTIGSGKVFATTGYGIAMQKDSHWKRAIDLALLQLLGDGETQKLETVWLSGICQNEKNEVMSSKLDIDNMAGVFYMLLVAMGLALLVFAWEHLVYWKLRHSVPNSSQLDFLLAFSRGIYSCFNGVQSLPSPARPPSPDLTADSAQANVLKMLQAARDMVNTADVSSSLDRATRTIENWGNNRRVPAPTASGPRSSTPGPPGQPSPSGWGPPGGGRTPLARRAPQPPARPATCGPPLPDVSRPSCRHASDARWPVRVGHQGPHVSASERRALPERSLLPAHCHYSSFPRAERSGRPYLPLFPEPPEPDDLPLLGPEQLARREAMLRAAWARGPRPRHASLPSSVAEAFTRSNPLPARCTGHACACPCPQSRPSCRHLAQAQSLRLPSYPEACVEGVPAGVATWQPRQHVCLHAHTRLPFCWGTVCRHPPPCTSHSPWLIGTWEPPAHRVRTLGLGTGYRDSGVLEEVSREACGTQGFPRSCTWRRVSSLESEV
In short: (§1)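 GluN1a with one GluN2 subunit; RNAs mixed 1:1–3 molar, 15–30 ng total injected into Xenopus oocytes, which were held in ND-96 at 17°C for 1–5 days. TEVC at −60 mV in 116 mM NaCl, 2 mM KCl, 0.3 mM BaCl2, 5 mM HEPES, pH 7.4. […] Reported as % of agonist-alone response, mean ± s.e.m., n≥4.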

[2] = Solubility of the compound at 100 uM; format: physicochemical
In short: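 Compounds were inspected for visible precipitation at the concentrations used in the oocyte assays.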

[3] = target: Glutamate receptor ionotropic, NMDA 2B (Rattus norvegicus) (UniProt Q00960); experiment: Allosteric modulation of rat GluN2B expressed in Xenopus laevis oocytes assessed as L-glutamate/glycine-induced current response at 100 uM at holding potential -60 mV by two-electrode voltage clamp method relative to L-glutamate/glycine; format: cell-based; in short: as §1
Glutamate receptor ionotropic, NMDA 2B (Rattus norvegicus), sequence (Q00960 27-1482 limits assumed): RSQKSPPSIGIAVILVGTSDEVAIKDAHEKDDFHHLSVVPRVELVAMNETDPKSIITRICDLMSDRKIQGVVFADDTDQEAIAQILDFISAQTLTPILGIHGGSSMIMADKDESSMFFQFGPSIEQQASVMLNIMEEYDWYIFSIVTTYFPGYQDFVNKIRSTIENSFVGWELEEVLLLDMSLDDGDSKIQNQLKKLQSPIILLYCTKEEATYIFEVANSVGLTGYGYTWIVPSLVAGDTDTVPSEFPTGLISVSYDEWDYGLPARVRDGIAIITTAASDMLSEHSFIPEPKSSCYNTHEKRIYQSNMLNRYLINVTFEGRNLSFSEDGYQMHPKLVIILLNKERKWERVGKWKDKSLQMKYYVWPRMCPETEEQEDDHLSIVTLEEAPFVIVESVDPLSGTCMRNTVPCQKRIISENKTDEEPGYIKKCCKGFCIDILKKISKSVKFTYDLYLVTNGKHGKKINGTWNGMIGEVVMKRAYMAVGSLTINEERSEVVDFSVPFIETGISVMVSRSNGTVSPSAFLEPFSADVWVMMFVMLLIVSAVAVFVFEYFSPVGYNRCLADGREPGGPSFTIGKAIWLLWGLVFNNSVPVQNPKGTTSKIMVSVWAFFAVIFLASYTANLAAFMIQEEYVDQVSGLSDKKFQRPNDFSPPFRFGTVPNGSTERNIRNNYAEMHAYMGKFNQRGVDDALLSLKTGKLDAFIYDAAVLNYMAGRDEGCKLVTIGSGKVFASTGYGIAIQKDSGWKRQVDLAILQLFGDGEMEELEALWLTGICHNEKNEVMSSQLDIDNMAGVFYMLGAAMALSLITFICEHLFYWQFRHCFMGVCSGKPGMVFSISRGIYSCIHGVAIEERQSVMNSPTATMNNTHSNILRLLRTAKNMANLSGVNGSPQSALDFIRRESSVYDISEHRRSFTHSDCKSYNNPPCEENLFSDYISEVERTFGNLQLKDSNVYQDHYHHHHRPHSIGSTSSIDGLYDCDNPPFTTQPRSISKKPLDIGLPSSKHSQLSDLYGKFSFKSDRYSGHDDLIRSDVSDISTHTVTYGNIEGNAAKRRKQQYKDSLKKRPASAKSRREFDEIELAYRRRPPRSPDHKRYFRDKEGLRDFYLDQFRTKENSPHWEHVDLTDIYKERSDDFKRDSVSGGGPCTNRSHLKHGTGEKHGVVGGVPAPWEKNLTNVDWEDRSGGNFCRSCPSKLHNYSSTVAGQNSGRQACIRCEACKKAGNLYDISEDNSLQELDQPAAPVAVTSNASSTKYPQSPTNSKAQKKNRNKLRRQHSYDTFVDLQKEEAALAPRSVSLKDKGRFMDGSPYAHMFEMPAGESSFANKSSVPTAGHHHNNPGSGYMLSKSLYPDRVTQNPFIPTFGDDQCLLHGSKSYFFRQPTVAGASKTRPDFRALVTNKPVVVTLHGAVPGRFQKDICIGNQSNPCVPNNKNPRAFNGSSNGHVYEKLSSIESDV

[4] = target: Glutamate receptor ionotropic, NMDA 2A (Rattus norvegicus) (UniProt Q00959); experiment: Allosteric modulation of rat GluN2A expressed in Xenopus laevis oocytes assessed as L-glutamate/glycine-induced current response at 100 uM at holding potential -60 mV by two-electrode voltage clamp method relative to L-glutamate/glycine; format: cell-based; in short: as §1
Glutamate receptor ionotropic, NMDA 2A (Rattus norvegicus), sequence (Q00959 23-1464 limits assumed): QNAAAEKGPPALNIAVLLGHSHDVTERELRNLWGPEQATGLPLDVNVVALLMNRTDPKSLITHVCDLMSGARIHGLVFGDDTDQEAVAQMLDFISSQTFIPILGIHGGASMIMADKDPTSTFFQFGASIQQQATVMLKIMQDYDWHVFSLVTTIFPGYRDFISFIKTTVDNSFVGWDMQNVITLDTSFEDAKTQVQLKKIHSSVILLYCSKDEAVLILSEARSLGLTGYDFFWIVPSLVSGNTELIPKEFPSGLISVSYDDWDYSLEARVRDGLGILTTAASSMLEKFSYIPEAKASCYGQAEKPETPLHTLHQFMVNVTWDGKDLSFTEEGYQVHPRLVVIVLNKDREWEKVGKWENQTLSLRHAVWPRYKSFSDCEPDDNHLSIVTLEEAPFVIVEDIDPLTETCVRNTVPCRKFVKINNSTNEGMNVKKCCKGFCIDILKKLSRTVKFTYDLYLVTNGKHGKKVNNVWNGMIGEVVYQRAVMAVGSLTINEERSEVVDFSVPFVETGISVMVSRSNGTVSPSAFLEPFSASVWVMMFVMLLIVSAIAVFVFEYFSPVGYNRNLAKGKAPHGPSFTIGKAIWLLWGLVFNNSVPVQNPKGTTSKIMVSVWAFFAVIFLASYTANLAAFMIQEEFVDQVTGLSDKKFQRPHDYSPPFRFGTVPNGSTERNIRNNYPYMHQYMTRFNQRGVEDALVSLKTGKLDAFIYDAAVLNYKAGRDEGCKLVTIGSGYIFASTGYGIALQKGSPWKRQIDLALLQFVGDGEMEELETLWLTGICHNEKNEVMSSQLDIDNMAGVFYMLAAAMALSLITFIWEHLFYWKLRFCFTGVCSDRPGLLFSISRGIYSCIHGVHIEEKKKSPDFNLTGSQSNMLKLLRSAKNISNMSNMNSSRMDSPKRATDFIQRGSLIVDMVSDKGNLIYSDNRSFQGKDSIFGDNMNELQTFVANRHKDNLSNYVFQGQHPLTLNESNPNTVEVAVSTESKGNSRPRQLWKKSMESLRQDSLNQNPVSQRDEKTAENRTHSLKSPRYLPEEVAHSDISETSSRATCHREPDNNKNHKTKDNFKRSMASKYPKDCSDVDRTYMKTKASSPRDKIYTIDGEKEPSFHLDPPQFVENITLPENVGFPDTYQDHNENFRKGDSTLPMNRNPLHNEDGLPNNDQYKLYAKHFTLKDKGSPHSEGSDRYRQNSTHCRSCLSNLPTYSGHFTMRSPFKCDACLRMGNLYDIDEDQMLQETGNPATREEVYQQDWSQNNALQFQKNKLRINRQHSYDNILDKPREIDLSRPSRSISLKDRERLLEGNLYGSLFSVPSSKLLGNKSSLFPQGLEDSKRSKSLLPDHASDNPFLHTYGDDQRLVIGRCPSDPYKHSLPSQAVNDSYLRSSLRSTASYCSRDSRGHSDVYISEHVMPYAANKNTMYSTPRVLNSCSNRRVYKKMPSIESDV

[5] = target: Glutamate receptor ionotropic, NMDA 2D (Rattus norvegicus) (UniProt Q62645); experiment: Allosteric modulation of rat GluN2D expressed in Xenopus laevis oocytes assessed as L-glutamate/glycine-induced current response at 100 uM at holding potential -60 mV by two-electrode voltage clamp method relative to L-glutamate/glycine; format: cell-based; in short: as §1
[6] = target: Glutamate receptor ionotropic, NMDA 2D (Rattus norvegicus) (UniProt Q62645); experiment: Agonist activity at rat GluN2D expressed in Xenopus laevis oocytes assessed as effect on current response at holding potential -60 mV by two-electrode voltage clamp method relative to L-glutamate/glycine; format: cell-based; in short: as §1
[7] = target: Glutamate receptor ionotropic, NMDA 2B (Rattus norvegicus) (UniProt Q00960); experiment: Agonist activity at rat GluN2B expressed in Xenopus laevis oocytes assessed as effect on current response at holding potential -60 mV by two-electrode voltage clamp method relative to L-glutamate/glycine; format: cell-based; in short: as §1
[8] = target: Glutamate receptor ionotropic, NMDA 2C (Rattus norvegicus) (UniProt Q00961); experiment: Agonist activity at rat GluN2C expressed in Xenopus laevis oocytes assessed effect on current response at holding potential -60 mV by two-electrode voltage clamp method relative to L-glutamate/glycine; format: cell-based; in short: as §1
[9] = target: Glutamate receptor ionotropic, NMDA 2A (Rattus norvegicus) (UniProt Q00959); experiment: Agonist activity at rat GluN2A expressed in Xenopus laevis oocytes assessed effect on current response at holding potential -60 mV by two-electrode voltage clamp method relative to L-glutamate/glycine; format: cell-based; in short: as §1

| SMILES | Activity [1] | solubility [2] | Activity [3] | Activity [4] | Activity [5] | Activity [6] | Activity [7] | Activity [8] | Activity [9] |
| --- | --- | --- | --- | --- | --- | --- | --- | --- | --- |
| O=C(O)c1cccc(/C=C/c2ccc3cc(O)c(C(=O)O)cc3c2)c1 | 76.8% | Soluble | 70% | 90.3% | 61.4% |  |  |  |  |
| CC(C)CSCc1ccc2cc(C(=O)O)ccc2c1 | 105% | Soluble | 77% | 113% | 100% |  |  |  |  |
| COc1ccccc1/C=C/c1ccc2cc(O)c(C(=O)O)cc2c1 | 61.7% | Soluble | 74% | 105% | 71% |  |  |  |  |
| CCCCOc1ccc2cc(C(=O)O)ccc2c1 | 63% | Soluble | 46% | 55% | 57% | inactive | inactive | inactive | inactive |
| CCC/C=C/c1ccc2cc(C(=O)O)ccc2c1 | 82% | Soluble | 58% | 51% | 68% | inactive | inactive | inactive | inactive |
| O=C(O)c1cc2cc(CCc3ccccc3C(=O)O)ccc2cc1O | 94.1% | Soluble | 85.2% | 91.8% | 80.7% |  |  |  |  |
| O=C(O)c1ccc(CCc2ccc3cc(O)c(C(=O)O)cc3c2)cc1 | 115% | Soluble | 95.8% | 102% | 92.6% |  |  |  |  |
| CC(CCCc1ccc2cc(C(=O)O)ccc2c1)CC(=O)O (racemic) | 96% | Soluble | 64% | 60% | 71% | inactive | inactive | inactive | inactive |
| CC(C)CCC(=O)c1ccc2cc(C(=O)O)ccc2c1 | 99% | Soluble | 82% | 128% | 79% |  |  |  |  |
| CC(C)C/C=C/c1ccc2cc(C(=O)O)ccc2c1 | 264% | Soluble | 152% | 135% | 220% | inactive | inactive | inactive | inactive |
| O=C(O)c1cc2cc(/C=C/c3ccccc3C(=O)O)ccc2cc1O | 83.7% | Soluble | 84.5% | 92.1% | 103% |  |  |  |  |
| O=C(O)c1cc2ccc(/C=C/c3ccccc3)cc2cc1C(=O)O | 37.1% | Soluble | 66.7% | 55% | 38.6% |  |  |  |  |
| CC(C)C(=O)OCc1ccc2cc(C(=O)O)ccc2c1 | 56% | Soluble | 45% | 73% | 42% |  |  |  |  |
| O=C(O)c1ccc2cc(I)c3ccccc3c2c1 | 65.9% | Soluble | 101% | 109% | 47.7% | inactive | inactive | inactive | inactive |
| CC(C)CC(Cc1ccc2cc(C(=O)O)ccc2c1)C(=O)O (racemic) | 118% | Soluble | 78% | 104% | 85% | inactive | inactive | inactive | inactive |
| CC(C)COCc1ccc2cc(C(=O)O)ccc2c1 | 83% | Soluble | 49% | 83% | 72% |  |  |  |  |
| CCCCCc1ccc2cc(C(=O)O)ccc2c1Br | 97% | Soluble | 52% | 73% | 99% | inactive | inactive | inactive | inactive |

| SMILES | Activity [1] | solubility [2] | Activity [3] | Activity [4] | Activity [5] | Activity [6] | Activity [7] | Activity [8] | Activity [9] |
| --- | --- | --- | --- | --- | --- | --- | --- | --- | --- |
| O=C(O)c1ccc2cc(CCCCc3ccccc3)ccc2c1 | 123% | Soluble | 120% | 118% | 115% | inactive | inactive | inactive | inactive |
| O=C(O)c1ccc2cc(C3CC3)ccc2c1 | 97% | Soluble | 97% | 97% | 94% | inactive | inactive | inactive | inactive |
| CC(C)CCCc1ccc2cc(C(=O)O)c(O)cc2c1 | 357% | Soluble | 309% | 178% | 301% | inactive | inactive | inactive | inactive |
| CCCCCc1ccc2cc(CC(=O)O)ccc2c1 | 60% | Soluble | 67% | 67% | 37% | inactive | inactive | inactive | inactive |
| CC(C/C=C/c1ccc2cc(C(=O)O)ccc2c1)C(=O)O (racemic) | 105% | Soluble | 97% | 107% | 97% | inactive | inactive | inactive | inactive |
| CC(CCCc1ccc2cc(C(=O)O)ccc2c1)C(=O)O (racemic) | 98% | Soluble | 85% | 110% | 107% | inactive | inactive | inactive | inactive |
| CCCCCc1ccc2cc(CO)ccc2c1 | 76% | Soluble | 84% | 89% | 85% | inactive | inactive | inactive | inactive |
| CC(C)CCCc1ccc2cc(C(=O)O)c(C(=O)O)cc2c1 | 47% | Soluble | 88% | 92% | 24% | inactive | inactive | inactive | inactive |
| COc1ccc(/C=C/c2ccc3cc(O)c(C(=O)O)cc3c2)cc1 | 39.6% | Soluble | 36% | 42.7% | 39% |  |  |  |  |
| COc1cccc(/C=C/c2ccc3cc(O)c(C(=O)O)cc3c2)c1 | 30.8% | Soluble | 24.9% | 52.4% | 29.9% |  |  |  |  |
| CC(C)COC(=O)c1ccc2cc(C(=O)O)ccc2c1 | 144% | Soluble | 179% | 159% | 169% |  |  |  |  |
| CC(C)CNC(=O)c1ccc2cc(C(=O)O)ccc2c1 | 46% | Soluble | 65% | 65% | 99% |  |  |  |  |
| CC(C)CCCc1ccc2cc(O)c(C(=O)O)cc2c1 | 113% | Soluble | 113% | 78% | 180% | inactive | inactive | inactive | inactive |
| O=C(O)c1cc2cc(CCc3ccccc3)ccc2cc1O | 46.8% | Soluble | 54.3% | 71.4% | 32.1% |  |  |  |  |
| O=C(O)c1ccc(/C=C/c2ccc3cc(O)c(C(=O)O)cc3c2)cc1 | 85.2% | Soluble | 89% | 89.7% | 67% |  |  |  |  |
| O=C(O)c1cc2cc(/C=C/c3ccccc3)ccc2oc1=O | 114% | Soluble | 92% | 95.1% | 119% |  |  |  |  |
